According to ChEMBL document CHEMBL1133270, “Cinnamaldehydes inhibit cyclin dependent kinase 4/cyclin D1” (Bioorg Med Chem Lett, 2000):
pIC50: −log10 of the molar value.

How the values were obtained:
Format in all cases: protein-complex assay
[1] = target: Cyclin-dependent kinase 1/cyclin B (Homo sapiens, UniProt P06493); assay: Inhibition of Cyclin B-cyclin-dependent kinase 1
Outline: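 Cyclin B-CDK1 purified from starfish oocytes; histone H1 as substrate; kinase reaction run for 10 min at 30 °C. Read-out is histone H1 phosphorylation, expressed as a percentage of the control reaction run without inhibitor.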

[2] = target: T1, Cyclin-dependent kinase 4/cyclin D1 (Homo sapiens, UniProt P11802); assay: Inhibition of Cyclin D1-cyclin-dependent kinase 4
T1 sequence (P11802 whole entry, the tested form may be a part): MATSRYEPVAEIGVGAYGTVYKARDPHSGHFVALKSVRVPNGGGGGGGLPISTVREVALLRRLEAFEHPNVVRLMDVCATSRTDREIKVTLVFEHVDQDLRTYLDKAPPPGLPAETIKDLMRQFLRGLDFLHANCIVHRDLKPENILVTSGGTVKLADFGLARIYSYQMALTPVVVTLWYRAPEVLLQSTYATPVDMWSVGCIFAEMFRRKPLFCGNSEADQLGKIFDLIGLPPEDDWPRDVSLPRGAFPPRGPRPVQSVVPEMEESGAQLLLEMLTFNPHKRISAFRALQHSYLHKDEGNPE
T1 sequence (P24385 whole entry, further chain, the tested form may be a part): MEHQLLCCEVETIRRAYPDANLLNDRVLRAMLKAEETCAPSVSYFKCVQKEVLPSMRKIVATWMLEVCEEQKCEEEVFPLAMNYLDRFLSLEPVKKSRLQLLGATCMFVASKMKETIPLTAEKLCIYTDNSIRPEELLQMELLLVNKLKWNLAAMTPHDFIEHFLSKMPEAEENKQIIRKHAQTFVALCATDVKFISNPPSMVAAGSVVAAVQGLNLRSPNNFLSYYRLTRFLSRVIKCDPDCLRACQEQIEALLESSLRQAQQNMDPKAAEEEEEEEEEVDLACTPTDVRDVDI
Outline: (§1)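 GST-cyclin D1-CDK4 from baculovirus-infected Sf21 cells, purified by glutathione chromatography, used at 200 nM. The substrate was a GST-RB fusion (RB residues 792–928), with ATP plus [γ-³³P]ATP. Compounds were added and the reaction ran 30 min at 30 °C, then was stopped with ice-cold 30% TCA. Products were captured on PVDF filter plates and ³³P-RB counted by scintillation. Inhibition is expressed relative to an inhibitor-free control.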

[3] = target: Cyclin-dependent kinase 4/cyclin D1 (Homo sapiens) (UniProt P11802+P24385); assay: Inhibitory activity against Cyclin D1-cyclin-dependent kinase 4; design: concentration or dose not given beside the values; settings: concentration not given here; outline: as §1
[4] = target: T1, Cyclin-dependent kinase 4/cyclin D1; assay: Inhibition of Cyclin D1-Cyclin dependent kinase 4; outline: as §1

SMILES	inhibition [3]	also measured
Cc1ccccc1COc1ccccc1/C=C/C=O	70%	pIC50 [1]: 3.70; pIC50 [2]: 4.74
O=C(O)/C=C/c1ccccc1O	< 10%	–
Cc1ccc(COc2ccccc2/C=C/C=O)cc1	68%	–
O=C/C=C/c1ccccc1O [2-HYDROXYCINNAMALDEHYDE]	50%	pIC50 [1]: 3.89; pIC50 [2]: 4.46
Cc1ccccc1COc1cccc(/C=C/C=O)c1	73%	pIC50 [1]: 4.22; pIC50 [2]: 4.82
O=C/C=C/c1cccc(OCCc2ccccc2)c1	80%	–
N#Cc1ccccc1COc1ccccc1/C=C/C=O	22%	–
O=C/C=C/c1cccc(O)c1	40%	pIC50 [1]: 4.52; pIC50 [4]: 4.35
O=C/C=C/c1ccccc1OCc1ccc(Br)cc1	71%	–
CC(Oc1ccccc1/C=C/C=O)c1ccccc1 (stereo unspecified)	63%	–
Cc1ccc(C(=O)Oc2ccccc2/C=C/C=O)cc1	50%	–
O=C/C=C/c1cccc(OCc2cccc3ccccc23)c1	85%	–
COc1ccccc1COc1cccc(/C=C/C=O)c1	65%	–
O=C/C=C/c1cccnc1	54%	–
Cc1ccc(COc2cccc(/C=C/C=O)c2)cc1	84%	–
COc1ccccc1COc1ccccc1/C=C/C=O	43%	–
O=C/C=C/c1ccccc1[N+](=O)[O-]	30%	–

SMILES	inhibition [3]	also measured
COc1ccc(COc2cccc(/C=C/C=O)c2)cc1	82%	–
COc1ccc(/C=C/C=O)cc1OCc1ccc(Br)cc1	58%	–
COc1ccc2c(COc3cccc(/C=C/C=O)c3)cc(=O)oc2c1	53%	–
COc1ccc(/C=C/C=O)cc1O	40%	–
O=C/C=C/c1cccc(OCc2ccccc2)c1	94%	pIC50 [1]: 4.30; pIC50 [2]: 5.12
O=C/C=C/c1cccc(OCc2ccc(Br)cc2)c1	88%	–
O=C/C=C/c1ccccc1OCc1cccc2ccccc12	38%	–
CC(Oc1cccc(/C=C/C=O)c1)c1ccccc1 (stereo unspecified)	77%	–
N#Cc1ccccc1COc1cccc(/C=C/C=O)c1	45%	–
O=C/C=C/c1ccccc1OC(=O)c1ccccc1	52%	–
O=C/C=C/c1ccccc1OC(=O)c1ccc(F)cc1	25%	–
O=C/C=C/c1cccc(OCc2ccc3c(c2)C(=O)c2ccccc2C3=O)c1	34%	–
COc1ccc(COc2ccccc2/C=C/C=O)cc1	59%	–
COc1ccccc1C(=O)Oc1ccccc1/C=C/C=O	23%	–
O=C/C=C/c1ccccc1Cl	51%	–
O=C/C=C/c1ccccc1OCc1ccccc1	85%	pIC50 [1]: 4.30; pIC50 [2]: 4.96
O=C/C=C/c1ccccc1OCCc1ccccc1	72%	–
